Results taken from ChEMBL document CHEMBL1137420, “Design of cyclic peptides with agonist activity at melanocortin receptor-4” (Bioorg Med Chem Lett, 2006).

What was measured:
[1] = biological target: Melanocyte-stimulating hormone receptor (Homo sapiens, UniProt Q01726); assay: Activity at human MC1R by cAMP accumulation in SaoS2 cells; format: functional, cell-based, SAOS-2
Melanocortin receptor 4 [2] = biological target: T1, Melanocortin receptor 4 (Homo sapiens, UniProt P32245); assay: Displacement of [125I]NDP-alpha-MSH from human cloned MC4R expressed in HEK293 cells; format: cell-based
Procedure, shortened: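 Binding affinity was measured by displacement of radiolabelled [125I]NDP-alpha-MSH ([Nle4, D-Phe7]-alpha-MSH) from recombinant human MC4R expressed in HEK-293 cells.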

Melanocortin receptor 4 [3] = biological target: T1, Melanocortin receptor 4; assay: Activity at human MC4R by cAMP accumulation in SaoS2 cells; format: functional, cell-based, SAOS-2
[4] = biological target: Melanocortin receptor (M1 and M4) (Homo sapiens, UniProt P32245+Q01726); assay: Selectivity for human MC4R over MC1R; format: functional

Sequence of Melanocyte-stimulating hormone receptor (Q01726 whole entry): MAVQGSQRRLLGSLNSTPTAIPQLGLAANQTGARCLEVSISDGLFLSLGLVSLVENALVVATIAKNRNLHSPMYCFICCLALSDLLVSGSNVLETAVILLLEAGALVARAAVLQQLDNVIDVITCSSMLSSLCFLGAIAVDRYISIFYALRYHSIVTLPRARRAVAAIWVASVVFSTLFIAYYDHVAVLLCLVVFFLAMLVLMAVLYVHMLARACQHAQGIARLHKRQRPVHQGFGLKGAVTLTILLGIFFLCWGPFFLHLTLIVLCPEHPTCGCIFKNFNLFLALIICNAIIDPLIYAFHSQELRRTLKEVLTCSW
T1 sequence (P32245 whole entry): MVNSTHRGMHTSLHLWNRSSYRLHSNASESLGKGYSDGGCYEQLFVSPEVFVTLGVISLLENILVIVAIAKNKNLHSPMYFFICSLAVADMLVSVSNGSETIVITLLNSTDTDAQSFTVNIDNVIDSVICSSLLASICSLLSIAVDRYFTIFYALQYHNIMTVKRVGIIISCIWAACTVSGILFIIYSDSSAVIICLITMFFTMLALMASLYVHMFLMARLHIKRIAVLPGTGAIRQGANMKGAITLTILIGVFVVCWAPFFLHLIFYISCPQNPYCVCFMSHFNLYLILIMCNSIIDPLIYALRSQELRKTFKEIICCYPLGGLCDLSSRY

Structure (SMILES)	EC50 [1]	Ki (Melanocortin receptor 4 [2])	EC50 (Melanocortin receptor 4 [3])	EC50 ratio (MC1R/MC4R) [4]
NC(N)=NCCC[C@@H]1NC(=O)[C@@H](Cc2ccccc2)NC(=O)[C@H](Cc2cnc[nH]2)NC(=O)CCCCCCCNC(=O)[C@H](Cc2c[nH]c3ccccc23)NC1=O	77.4 nM	319 nM	16.4 nM	4.7
N=C(N)NCCC[C@@H]1NC(=O)[C@H](Cc2ccccc2)NC(=O)[C@H](Cc2cnc[nH]2)NC(=O)CCCCCCCNC(=O)[C@H](Cc2c[nH]c3ccccc23)NC1=O	5100 nM	4420 nM	9590 nM	0.53
N=C(N)NCCC[C@@H]1NC(=O)[C@@H](Cc2ccccc2)NC(=O)[C@H](Cc2c[nH]cn2)NC(=O)CCCCNC(=O)[C@H](Cc2c[nH]c3ccccc23)NC1=O	3300 nM	–	10100 nM	0.33
NC(N)=NCCC[C@@H]1NC(=O)[C@@H](Cc2ccccc2)NC(=O)[C@H](Cc2cnc[nH]2)NC(=O)CCCNC(=O)[C@H](Cc2c[nH]c3ccccc23)NC1=O	270 nM	5780 nM	1580 nM	0.17
N=C(N)NCCC[C@@H]1NC(=O)[C@@H](Cc2ccccc2)NC(=O)[C@H](Cc2c[nH]cn2)NC(=O)CCCCCCNC(=O)[C@H](Cc2c[nH]c3ccccc23)NC1=O	67 nM	244 nM	15.4 nM	4.3
N=C(N)NCCC[C@@H]1NC(=O)[C@@H](Cc2ccccc2)NC(=O)[C@H](Cc2c[nH]cn2)NC(=O)CCCCCNC(=O)[C@H](Cc2c[nH]c3ccccc23)NC1=O	1300 nM	670 nM	3120 nM	0.42
